Blank lines part the entries; values can stand above or below the compound they belong to.
What was measured:
Assay type in all cases: ADME, organism-based, Macaca mulatta
[1] = Drug level in normal rhesus monkey white matter assessed as standard uptake value at 81.2 MBq, iv after 17.5 mins by microPET; conditions: in vivo
[2] = Drug level in normal rhesus monkey frontal cortex assessed as standard uptake value at 81.2 MBq, iv after 27.5 mins by microPET; conditions: in vivo
[3] = Drug level in normal rhesus monkey cerebellum assessed as standard uptake value at 81.2 MBq, iv after 47.5 mins by microPET; conditions: in vivo
Outline: (§1)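 One normal rhesus monkey, each tracer given iv via the vena saphena (81.2, 96.3 or 109.4 MBq), with 1 day between tracer injections. Dynamic brain μPET over 180 min used frames of 5 × 60 s, 5 × 120 s, 9 × 300 s and 12 × 600 s. Images were reconstructed by filtered back projection with a RAMP filter. Regional time-activity curves were expressed as SUV.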

[4] = Drug level in normal rhesus monkey thalamus assessed as standard uptake value at 81.2 MBq, iv after 17.5 mins by microPET; conditions: in vivo
[5] = Drug level in normal rhesus monkey white matter assessed as standard uptake value at 81.2 MBq, iv after 10 mins by microPET; conditions: in vivo
[6] = Drug level in normal rhesus monkey cerebellum assessed as standard uptake value at 81.2 MBq, iv after 65 mins by microPET; conditions: in vivo; outline: as §1
[7] = Drug level in normal rhesus monkey cerebellum assessed as standard uptake value at 81.2 MBq, iv after 17.5 mins by microPET; conditions: in vivo; outline: as §1
[8] = Drug level in normal rhesus monkey cerebellum assessed as standard uptake value at 81.2 MBq, iv after 37.5 mins by microPET; conditions: in vivo, 0.625 h; outline: as §1
[9] = Drug level in normal rhesus monkey cerebellum assessed as standard uptake value at 81.2 MBq, iv after 22.5 mins by microPET; conditions: in vivo, 0.375 h; outline: as §1
[10] = Drug level in normal rhesus monkey cerebellum assessed as standard uptake value at 96.3 MBq, iv after 32.5 mins by microPET; conditions: in vivo; outline: as §1
[11] = Drug level in normal rhesus monkey white matter assessed as standard uptake value at 96.3 MBq, iv after 27.5 mins by microPET; conditions: in vivo
[12] = Drug level in normal rhesus monkey frontal cortex assessed as standard uptake value at 96.3 MBq, iv after 3.5 mins by microPET; conditions: in vivo
[13] = Drug level in normal rhesus monkey white matter assessed as standard uptake value at 96.3 MBq, iv after 12 mins by microPET; conditions: in vivo, 0.2 h
[14] = Drug level in normal rhesus monkey parietal cortex assessed as standard uptake value at 96.3 MBq, iv after 37.5 mins by microPET; conditions: in vivo, 0.625 h
[15] = Drug level in normal rhesus monkey parietal cortex assessed as standard uptake value at 96.3 MBq, iv after 22.5 mins by microPET; conditions: in vivo, 0.375 h
[16] = Drug level in normal rhesus monkey pons assessed as standard uptake value at 96.3 MBq, iv after 105 mins by microPET; conditions: in vivo, 1.75 h
[17] = Drug level in normal rhesus monkey parietal cortex assessed as standard uptake value at 96.3 MBq, iv after 2.5 mins by microPET; conditions: in vivo
[18] = Drug level in normal rhesus monkey thalamus assessed as standard uptake value at 96.3 MBq, iv after 10 mins by microPET; conditions: in vivo
[19] = Drug level in normal rhesus monkey white matter assessed as standard uptake value at 96.3 MBq, iv after 4.5 mins by microPET; conditions: in vivo, 0.075 h
[20] = Drug level in normal rhesus monkey white matter assessed as standard uptake value at 96.3 MBq, iv after 47.5 mins by microPET; conditions: in vivo
[21] = Drug level in normal rhesus monkey cerebellum assessed as standard uptake value at 96.3 MBq, iv after 6 mins by microPET; conditions: in vivo, 0.1 h
Outline: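 Single normal rhesus monkey; each tracer given iv via the vena saphena, with 1 day between tracer injections. Dynamic μPET ran 180 min (5×60 s, 5×120 s, 9×300 s, 12×600 s). Images were reconstructed by filtered back projection with a RAMP filter. Regional time-activity curves were expressed as SUV.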

[22] = Drug level in normal rhesus monkey parietal cortex assessed as standard uptake value at 109.4 MBq, iv after 0.625 mins by microPET; conditions: in vivo, 38 s
[23] = Drug level in normal rhesus monkey pons assessed as standard uptake value at 109.4 MBq, iv after 12.5 mins by microPET; conditions: in vivo
[24] = Drug level in normal rhesus monkey cerebellum assessed as standard uptake value at 109.4 MBq, iv after 32.5 mins by microPET; conditions: in vivo
Outline: (§2)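 One normal rhesus monkey received each tracer via the vena saphena, with 1 day between injections. Dynamic μPET ran 180 min for 18F tracers (5×60 s, 5×120 s, 9×300 s, 12×600 s) and 90 min for the 11C tracer (5×60 s, 5×120 s, 9×300 s, 3×600 s). Filtered back-projection reconstruction (RAMP filter) was used. Time-activity curves were drawn to give regional SUV.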

[25] = Drug level in normal rhesus monkey white matter assessed as standard uptake value at 109.4 MBq, iv after 87 mins by microPET; conditions: in vivo, 1.45 h
[26] = Drug level in normal rhesus monkey pons assessed as standard uptake value at 152.9 MBq, iv after 27.5 mins by microPET; conditions: in vivo
[27] = Drug level in normal rhesus monkey frontal cortex assessed as standard uptake value at 152.9 MBq, iv after 12 mins by microPET; conditions: in vivo, 0.2 h
Outline: (§3)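 Single normal rhesus monkey; tracer given iv via the vena saphena, 1 day apart from the other tracer injections. Dynamic μPET ran 90 min (5×60 s, 5×120 s, 9×300 s, 3×600 s). Images were reconstructed by filtered back projection with a RAMP filter. Regional time-activity curves were expressed as SUV.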

[28] = Drug level in normal rhesus monkey frontal cortex assessed as standard uptake value at 152.9 MBq, iv after 10 mins by microPET; conditions: in vivo; outline: as §3
[29] = Drug level in normal rhesus monkey thalamus assessed as standard uptake value at 152.9 MBq, iv after 22.5 mins by microPET; conditions: in vivo, 0.375 h
[30] = Drug level in normal rhesus monkey white matter assessed as standard uptake value at 152.9 MBq, iv after 37.5 mins by microPET; conditions: in vivo, 0.625 h
[31] = Drug level in normal rhesus monkey pons assessed as standard uptake value at 152.9 MBq, iv after 32.5 mins by microPET; conditions: in vivo
[32] = Drug level in normal rhesus monkey white matter assessed as standard uptake value at 152.9 MBq, iv after 32.5 mins by microPET; conditions: in vivo
[33] = Drug level in normal rhesus monkey parietal cortex assessed as standard uptake value at 152.9 MBq, iv after 65 mins by microPET; conditions: in vivo
[34] = Drug level in normal rhesus monkey cerebellum assessed as standard uptake value at 152.9 MBq, iv after 3.5 mins by microPET; conditions: in vivo; outline: as §2
[35] = Drug level in normal rhesus monkey frontal cortex assessed as standard uptake value at 152.9 MBq, iv after 8 mins by microPET; conditions: in vivo; outline: as §3
[36] = Drug level in normal rhesus monkey white matter assessed as standard uptake value at 152.9 MBq, iv after 75 mins by microPET; conditions: in vivo, 1.25 h

SUV [1]: 3.647
SUV [2]: 5.784
SUV [3]: 1.883
SUV [4]: 5.379
SUV [5]: 3.524
SUV [6]: 1.88
SUV [7]: 2.753
SUV [8]: 2.545
SUV [9]: 2.518
SMILES: CNc1ccc2nc(-c3ccc([18F])cc3)sc2c1

SUV [10]: 1.46
SUV [11]: 1.39
SUV [12]: 1.39
SUV [13]: 1.31
SUV [14]: 1.84
SUV [15]: 2.09
SUV [16]: 1.72
SUV [17]: 2
SUV [18]: 2.12
SUV [19]: 1.22
SUV [20]: 1.37
SUV [21]: 1.72
SMILES: CN(C)c1ccc2nc(-c3ccc([18F])cc3)sc2c1

SUV [22]: 1.52
SUV [23]: 4.65
SUV [24]: 4.03
SUV [25]: 3.65
SMILES: Nc1ccc2nc(-c3ccc([18F])cc3)sc2c1

SUV [26]: 1.583
SUV [27]: 2.027
SUV [28]: 2.163
SUV [29]: 1.903
SUV [30]: 1.095
SUV [31]: 1.365
SUV [32]: 1.12
SUV [33]: 0.69
SUV [34]: 2.17
SUV [35]: 2.29
SUV [36]: 0.828
SMILES: [11CH3]Nc1ccc(-c2nc3ccc(O)cc3s2)cc1 [PITTSBURGH COMPOUND B]

Source: ChEMBL document CHEMBL1154674, “Synthesis and evaluation of three 18F-labeled aminophenylbenzothiazoles as amyloid imaging agents” (J Med Chem, 2009)
